The target in assay [1] is T1, Cytoplasmic tyrosine-protein kinase BMX (Homo sapiens) (UniProt P51813).
T1 sequence (whole entry): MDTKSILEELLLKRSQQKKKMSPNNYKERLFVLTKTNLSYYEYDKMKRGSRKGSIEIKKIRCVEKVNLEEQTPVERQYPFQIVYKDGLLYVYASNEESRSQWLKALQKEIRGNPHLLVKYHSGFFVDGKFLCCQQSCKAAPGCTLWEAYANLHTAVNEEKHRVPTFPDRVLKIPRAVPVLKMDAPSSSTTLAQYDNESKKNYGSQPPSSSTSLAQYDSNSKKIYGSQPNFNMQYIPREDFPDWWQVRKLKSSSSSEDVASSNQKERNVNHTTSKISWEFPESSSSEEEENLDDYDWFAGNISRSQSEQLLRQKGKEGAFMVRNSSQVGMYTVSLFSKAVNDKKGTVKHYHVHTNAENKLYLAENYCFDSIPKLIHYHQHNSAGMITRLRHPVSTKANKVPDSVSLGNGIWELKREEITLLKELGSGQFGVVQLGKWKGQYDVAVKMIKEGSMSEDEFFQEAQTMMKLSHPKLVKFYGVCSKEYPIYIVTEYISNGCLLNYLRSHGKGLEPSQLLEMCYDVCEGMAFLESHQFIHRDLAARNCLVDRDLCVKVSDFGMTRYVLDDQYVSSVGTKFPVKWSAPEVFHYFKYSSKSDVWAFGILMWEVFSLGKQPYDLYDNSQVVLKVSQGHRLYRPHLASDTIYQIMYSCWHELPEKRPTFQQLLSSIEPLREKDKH
Briefly: Inhibition of human recombinant BMX at 500 nM in presence of ATP by radiometric assay relative to control. Put shortly: (§1)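 Part of a radiometric in vitro activity panel of 327 recombinant human kinases. Each kinase was tested in duplicate at one inhibitor concentration. Activity remaining was expressed as a percentage of the vehicle control, and percent inhibition was taken as 100 minus that value.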

The target of assay [2] is Bone morphogenetic protein receptor type-1B (Homo sapiens) (UniProt O00238). Briefly: Inhibition of human recombinant BMPR1B at 500 nM in presence of ATP by radiometric assay relative to control. The method in brief:
as §1

The target in assay [3] is Serine/threonine-protein kinase SIK2 (Homo sapiens) (UniProt Q9H0K1). Nature of the assay: Inhibition of human recombinant QIK at 500 nM related to control ULK1.
Chain of Serine/threonine-protein kinase SIK2 (Homo sapiens) (Q9H0K1 whole entry, looked up): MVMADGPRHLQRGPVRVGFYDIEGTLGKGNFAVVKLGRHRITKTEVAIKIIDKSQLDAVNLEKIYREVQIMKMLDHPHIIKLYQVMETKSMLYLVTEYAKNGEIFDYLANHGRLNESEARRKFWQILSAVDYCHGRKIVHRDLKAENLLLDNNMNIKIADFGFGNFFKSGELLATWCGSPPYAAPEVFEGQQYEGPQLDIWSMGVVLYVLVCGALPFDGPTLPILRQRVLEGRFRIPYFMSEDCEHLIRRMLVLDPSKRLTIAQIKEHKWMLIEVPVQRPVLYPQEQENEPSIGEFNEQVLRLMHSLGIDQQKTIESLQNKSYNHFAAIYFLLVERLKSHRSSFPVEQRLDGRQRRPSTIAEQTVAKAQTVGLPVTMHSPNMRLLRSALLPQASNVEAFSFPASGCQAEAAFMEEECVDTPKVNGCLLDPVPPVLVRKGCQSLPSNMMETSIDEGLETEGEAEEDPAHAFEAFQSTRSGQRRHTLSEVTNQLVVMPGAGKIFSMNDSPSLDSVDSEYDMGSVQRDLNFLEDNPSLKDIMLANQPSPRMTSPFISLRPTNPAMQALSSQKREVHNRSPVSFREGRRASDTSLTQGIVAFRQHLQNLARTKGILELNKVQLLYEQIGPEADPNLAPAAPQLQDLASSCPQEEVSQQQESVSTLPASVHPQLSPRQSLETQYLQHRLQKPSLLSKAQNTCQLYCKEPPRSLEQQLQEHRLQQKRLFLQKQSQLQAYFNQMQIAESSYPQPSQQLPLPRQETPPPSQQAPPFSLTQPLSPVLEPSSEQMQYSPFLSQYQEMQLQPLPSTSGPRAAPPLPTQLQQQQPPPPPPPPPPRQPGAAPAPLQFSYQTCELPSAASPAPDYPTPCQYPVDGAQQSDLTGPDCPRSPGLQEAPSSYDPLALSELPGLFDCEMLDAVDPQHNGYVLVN
The target of assay [4] is Calcium/calmodulin-dependent protein kinase type II subunit beta (Homo sapiens) (UniProt Q13554). Briefly: Inhibition of human recombinant CaMK2b at 15 nM related to control ULK1.
Chain of Calcium/calmodulin-dependent protein kinase type II subunit beta (Homo sapiens) (Q13554 whole entry): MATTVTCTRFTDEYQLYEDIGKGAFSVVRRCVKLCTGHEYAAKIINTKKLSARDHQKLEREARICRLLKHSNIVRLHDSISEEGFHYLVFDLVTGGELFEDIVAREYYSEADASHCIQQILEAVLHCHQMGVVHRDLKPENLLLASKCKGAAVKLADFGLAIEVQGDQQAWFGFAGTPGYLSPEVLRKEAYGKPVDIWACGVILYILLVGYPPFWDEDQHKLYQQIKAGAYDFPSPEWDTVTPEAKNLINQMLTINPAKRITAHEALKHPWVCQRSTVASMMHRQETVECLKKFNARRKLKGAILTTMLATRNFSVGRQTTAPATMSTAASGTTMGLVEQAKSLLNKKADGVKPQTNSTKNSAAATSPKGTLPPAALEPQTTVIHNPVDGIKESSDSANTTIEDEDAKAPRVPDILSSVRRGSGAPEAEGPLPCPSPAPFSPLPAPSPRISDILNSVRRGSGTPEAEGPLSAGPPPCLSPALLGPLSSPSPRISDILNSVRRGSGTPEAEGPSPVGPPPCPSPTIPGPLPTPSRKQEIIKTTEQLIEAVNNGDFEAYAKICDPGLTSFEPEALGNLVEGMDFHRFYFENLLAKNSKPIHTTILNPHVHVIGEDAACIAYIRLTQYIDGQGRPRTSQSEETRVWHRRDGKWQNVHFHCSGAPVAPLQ
Assay [5] deals with Mitogen-activated protein kinase kinase kinase 9 (Homo sapiens) (UniProt P80192). Nature of the assay: Inhibition of human recombinant MLK1 at 15 nM in presence of ATP by radiometric assay relative to control.
The target of assay [6] is T2, Serine/threonine-protein kinase ULK2 (Homo sapiens) (UniProt Q8IYT8).
T2 sequence (whole entry): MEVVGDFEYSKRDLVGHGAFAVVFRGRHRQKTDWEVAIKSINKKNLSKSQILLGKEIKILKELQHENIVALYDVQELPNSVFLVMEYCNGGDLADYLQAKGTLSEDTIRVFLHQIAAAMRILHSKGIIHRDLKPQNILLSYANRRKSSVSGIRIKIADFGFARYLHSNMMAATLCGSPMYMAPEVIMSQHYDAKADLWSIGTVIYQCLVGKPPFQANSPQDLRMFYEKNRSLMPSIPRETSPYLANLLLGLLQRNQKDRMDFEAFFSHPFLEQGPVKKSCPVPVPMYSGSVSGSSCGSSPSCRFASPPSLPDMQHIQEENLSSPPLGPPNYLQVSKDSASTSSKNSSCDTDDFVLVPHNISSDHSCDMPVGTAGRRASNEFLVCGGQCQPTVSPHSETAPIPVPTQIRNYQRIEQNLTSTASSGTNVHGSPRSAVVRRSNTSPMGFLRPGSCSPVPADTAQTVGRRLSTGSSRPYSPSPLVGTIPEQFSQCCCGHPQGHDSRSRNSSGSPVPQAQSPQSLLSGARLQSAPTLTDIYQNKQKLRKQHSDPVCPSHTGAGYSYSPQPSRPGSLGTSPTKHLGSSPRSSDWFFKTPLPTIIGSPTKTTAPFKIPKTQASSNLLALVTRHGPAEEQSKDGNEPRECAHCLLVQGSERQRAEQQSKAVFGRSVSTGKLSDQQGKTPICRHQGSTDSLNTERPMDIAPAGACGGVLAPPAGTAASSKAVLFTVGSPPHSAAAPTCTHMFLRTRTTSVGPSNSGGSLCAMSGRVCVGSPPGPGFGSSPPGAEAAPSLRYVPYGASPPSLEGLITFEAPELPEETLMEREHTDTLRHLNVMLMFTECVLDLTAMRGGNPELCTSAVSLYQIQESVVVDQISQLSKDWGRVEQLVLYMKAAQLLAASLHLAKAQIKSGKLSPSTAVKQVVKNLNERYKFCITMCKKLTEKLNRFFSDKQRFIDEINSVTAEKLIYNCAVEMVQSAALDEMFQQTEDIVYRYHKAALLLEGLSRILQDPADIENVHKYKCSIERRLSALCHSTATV
Nature of the assay: Inhibition of human recombinant ULK2 at 15 nM related to control ULK1.

The target of assay [7] is Serine/threonine-protein kinase PRP4 homolog (Homo sapiens) (UniProt Q13523). Briefly: Inhibition of human recombinant PRP4 at 15 nM related to control ULK1.
Chain of Serine/threonine-protein kinase PRP4 homolog (Homo sapiens) (Q13523 whole entry): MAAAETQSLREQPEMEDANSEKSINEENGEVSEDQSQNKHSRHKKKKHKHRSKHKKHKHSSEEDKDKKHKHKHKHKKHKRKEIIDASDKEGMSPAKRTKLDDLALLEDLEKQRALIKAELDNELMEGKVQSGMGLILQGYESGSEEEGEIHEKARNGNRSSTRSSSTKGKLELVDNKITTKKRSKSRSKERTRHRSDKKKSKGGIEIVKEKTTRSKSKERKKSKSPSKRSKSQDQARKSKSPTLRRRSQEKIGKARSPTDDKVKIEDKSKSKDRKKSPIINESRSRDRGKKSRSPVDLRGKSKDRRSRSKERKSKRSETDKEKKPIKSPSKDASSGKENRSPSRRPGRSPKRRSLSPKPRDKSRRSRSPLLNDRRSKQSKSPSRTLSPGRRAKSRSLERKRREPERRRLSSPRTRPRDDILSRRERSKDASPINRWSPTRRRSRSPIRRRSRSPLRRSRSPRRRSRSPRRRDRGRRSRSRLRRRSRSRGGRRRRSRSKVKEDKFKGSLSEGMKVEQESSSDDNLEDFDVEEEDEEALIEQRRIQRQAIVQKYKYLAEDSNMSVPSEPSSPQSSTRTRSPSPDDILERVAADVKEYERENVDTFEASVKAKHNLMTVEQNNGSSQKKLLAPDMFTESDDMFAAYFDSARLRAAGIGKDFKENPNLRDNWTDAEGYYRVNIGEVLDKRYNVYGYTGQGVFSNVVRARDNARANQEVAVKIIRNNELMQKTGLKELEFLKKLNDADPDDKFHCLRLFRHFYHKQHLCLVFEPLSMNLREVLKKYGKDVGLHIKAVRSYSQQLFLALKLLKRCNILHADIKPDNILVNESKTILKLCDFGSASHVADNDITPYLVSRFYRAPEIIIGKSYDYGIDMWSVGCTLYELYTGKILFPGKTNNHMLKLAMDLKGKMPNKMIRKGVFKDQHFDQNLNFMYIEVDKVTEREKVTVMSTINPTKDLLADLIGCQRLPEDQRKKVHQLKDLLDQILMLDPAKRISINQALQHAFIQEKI
The target in assay [8] is Activin receptor type-1-like (Homo sapiens) (UniProt P37023). Briefly: Inhibition of human recombinant ALK1 at 15 nM in presence of ATP by radiometric assay relative to control. The method in brief: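 Panel of 327 recombinant human kinases, each assayed in vitro by radiometric activity assay in duplicate at a single inhibitor concentration per compound, chosen with reference to its ULK1 inhibition. Activity remaining was expressed as percent of vehicle control, and percent inhibition was calculated as 100 minus percent activity remaining.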
Chain of Activin receptor type-1-like (Homo sapiens) (P37023 whole entry): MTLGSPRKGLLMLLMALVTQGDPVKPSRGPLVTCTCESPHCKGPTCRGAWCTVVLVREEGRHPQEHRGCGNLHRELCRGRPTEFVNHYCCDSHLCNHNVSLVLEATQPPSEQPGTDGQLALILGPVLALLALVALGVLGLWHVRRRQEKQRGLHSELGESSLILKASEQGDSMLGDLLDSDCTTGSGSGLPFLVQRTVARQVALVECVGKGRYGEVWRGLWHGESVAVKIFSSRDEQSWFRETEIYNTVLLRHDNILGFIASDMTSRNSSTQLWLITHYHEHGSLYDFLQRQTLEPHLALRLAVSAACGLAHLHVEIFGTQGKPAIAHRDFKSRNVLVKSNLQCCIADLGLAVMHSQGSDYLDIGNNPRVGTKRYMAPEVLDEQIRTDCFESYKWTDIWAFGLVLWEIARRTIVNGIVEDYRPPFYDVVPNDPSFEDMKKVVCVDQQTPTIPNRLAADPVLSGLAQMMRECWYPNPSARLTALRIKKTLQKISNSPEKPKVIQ

Assay [9] deals with Tyrosine-protein kinase BTK (Homo sapiens) (UniProt Q06187). Briefly: Inhibition of human recombinant BTK at 15 nM related to control ULK1.
Chain of Tyrosine-protein kinase BTK (Homo sapiens) (Q06187 whole entry): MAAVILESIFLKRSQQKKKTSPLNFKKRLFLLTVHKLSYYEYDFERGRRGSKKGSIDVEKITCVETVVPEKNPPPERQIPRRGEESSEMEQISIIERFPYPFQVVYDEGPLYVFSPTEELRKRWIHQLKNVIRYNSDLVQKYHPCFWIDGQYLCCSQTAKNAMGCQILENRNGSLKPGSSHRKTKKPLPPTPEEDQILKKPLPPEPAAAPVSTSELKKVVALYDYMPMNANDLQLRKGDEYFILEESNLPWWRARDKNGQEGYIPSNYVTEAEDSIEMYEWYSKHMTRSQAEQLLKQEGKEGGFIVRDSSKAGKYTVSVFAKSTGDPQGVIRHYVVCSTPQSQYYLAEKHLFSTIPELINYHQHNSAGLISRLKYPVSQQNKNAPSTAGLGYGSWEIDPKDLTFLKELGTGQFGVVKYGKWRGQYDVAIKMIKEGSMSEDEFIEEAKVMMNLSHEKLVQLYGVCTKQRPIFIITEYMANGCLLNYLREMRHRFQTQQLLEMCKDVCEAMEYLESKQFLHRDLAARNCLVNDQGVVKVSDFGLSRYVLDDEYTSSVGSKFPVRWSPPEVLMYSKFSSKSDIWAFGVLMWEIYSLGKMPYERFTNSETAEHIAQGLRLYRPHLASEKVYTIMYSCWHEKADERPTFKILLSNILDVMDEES
Assay [10] addresses Serine/threonine-protein kinase SIK2 (Homo sapiens) (UniProt Q9H0K1). Briefly: Inhibition of human recombinant QIK at 15 nM in presence of ATP by radiometric assay relative to control.

Chain of Bone morphogenetic protein receptor type-1B (Homo sapiens) (O00238 whole entry): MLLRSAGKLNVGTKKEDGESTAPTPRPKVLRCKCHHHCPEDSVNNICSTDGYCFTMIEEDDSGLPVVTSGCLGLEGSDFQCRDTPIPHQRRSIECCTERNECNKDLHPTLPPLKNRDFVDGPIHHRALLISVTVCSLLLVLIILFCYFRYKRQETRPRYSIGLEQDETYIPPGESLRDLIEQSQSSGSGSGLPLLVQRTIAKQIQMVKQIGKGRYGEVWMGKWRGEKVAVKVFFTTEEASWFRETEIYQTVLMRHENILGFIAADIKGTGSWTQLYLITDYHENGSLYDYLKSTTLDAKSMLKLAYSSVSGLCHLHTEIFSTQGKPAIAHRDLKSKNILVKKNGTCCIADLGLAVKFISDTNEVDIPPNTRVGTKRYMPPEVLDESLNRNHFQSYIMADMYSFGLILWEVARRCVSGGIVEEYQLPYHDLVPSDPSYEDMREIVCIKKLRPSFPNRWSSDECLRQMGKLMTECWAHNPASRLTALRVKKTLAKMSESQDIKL

One may read the inhibition as the share of the control response that was lost under treatment. As for `CNC(=O)c1ccccc1Oc1nc(Nc2cc(OC)c(OC)c(OC)c2)ncc1Br`, the inhibition was 16% in assay [1] and 0% in assay [2]. Besides, the fold change (FC) in [3] was found to be 0.
`CC(C)[C@H](NC(=O)c1cc(-c2cnn3cc(-c4ccc(OCCN5CCCCC5)cc4)cnc23)cs1)C(F)(F)F`: the fold change (FC) in [4] was found to be 0.11; in [6], 0.83; in assay [7], 0.07; in assay [9] it was 0. Also, the inhibition in assay [5] stood at 0%; in assay [8], 7%; in assay [10], 90%.

Values taken from ChEMBL document CHEMBL5653631, “A Potent and Selective ULK1 Inhibitor Suppresses Autophagy and Sensitizes Cancer Cells to Nutrient Stress” (iScience, 2018).
